This is one part of a sample in which hits are shown more often than they occur.
HUVEC inhibit – human endothelial cell proliferation inhibition. actives 1.1% (n = 86,000). HUVEC proliferation, CellTiter-Glo luminescence, 72 h; stronger effect = lower value. viability, % at 10 µM (by protocol);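 active = viability at or below 30%; inactive = viability above 30%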;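 also: 100% = median luminescence of DMSO-only cell control wells on each plate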
H69AR inhibit – growth inhibitors of human H69AR lung tumor cells; AID 598; H69AR lung tumor viability, ATP luminescence, 72 h; stronger effect = lower value; actives 6% (n = 85,000); viability, % at 10 µM;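 active = viability at or below 40%; inactive = viability above 40%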;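 also: multidrug resistant small cell line overexpressing MRP-1 efflux transporter; 100% = mean luminescence of untreated control wells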
Lung fibro prol – blocks proliferation of human lung fibroblasts. LL 47 human lung fibroblast viability, ATP luminescence; stronger effect = lower value. viability, % at 10 µM. actives 1.1% (n = 85,000). AID 719;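 active = viability at or below 50% in the single dose screen; inactive = viability above 50%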;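 also: compound exposure lasted 72 h before the ATP readout; 100% = median luminescence of untreated cell-only wells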
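Material: human LL 47 lung fibroblast cells; quantity: 1,150 cells/well; medium: IMEM plus 15% FBS; doses: 0.1% DMSO in all compound wells; timing: overnight attachment after seeding, then 72 h compound exposure at 37 °C; detection: CellTiter-Glo luminescence; measure: % viability of median cell-only signal; controls: cell-only wells, no compound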
PTEN del growth – suppresses growth of cells with PTEN deletion | viability, % at 10 µM | HCT116 PTEN-null viability, CellTiter-Glo, 60 h; stronger effect = lower value | AID 827 | actives 1.2% (n = 140,000);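 active = viability at or below a set limit, 4 SD under the median of all tested compounds, cut at about 3.7% in these data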;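 also: PTEN knockout HCT116 line with beta catenin targeted HCT116 as companion control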
HCT116 bCat-KO – beta-catenin-lacking colon tumor cell growth suppression | HCT116 beta-catenin knockout viability, CellTiter-Glo, 60 h; stronger effect = lower value | AID 818 | actives 1.5% (n = 140,000) | viability, % at 10 µM;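 active = viability at or under a set limit, the compound median less 4 SD, cut at about 6% in these data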;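 also: 0% = Hyamine 1622 control at 20 µM and 100% = untreated cell control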
An asterisk follows results filed as active; · = no result given.

SMILES	HUVEC inhibit	H69AR inhibit	Lung fibro prol	PTEN del growth	HCT116 bCat-KO
CCOC(=O)COc1ccccc1/C=C\[N+](=O)[O-]	·	·	·	86	79
CC1CC(C)CN(Cc2nc(N)nc(Nc3ccc4ccccc4c3)n2)C1 (configuration not stated)	50	12*	64	23	21
Cc1cc(C(=O)NCC2CCCO2)n(-c2ccccc2)n1 (configuration not stated)	97	94	100	97	96
COc1cc(/C=C2/CCC/C(=C\c3cc(O)c(OC)c(Cl)c3)C2=O)cc(Cl)c1O	·	·	·	1.9*	2.0*
Cn1c(=O)c2c(SCC(=O)N3CCCc4ccccc43)nc(CC(C)(C)C)nc2n(C)c1=O	89	30*	80	4	4.8*
CCn1c2ccccc2c2nnc(SCC(=O)NC(C(=O)OC)C(C)C)nc21 (configuration not stated)	103	64	99	·	·
O=C(/C=C/c1ccco1)NC(=S)NNC(=O)c1ccco1	28*	62	92	62	60
CCc1c(C)c(C#N)c2nc3ccccc3n2c1NCc1ccco1	85	36*	92	77	83
COc1ccc(C(C[N+](=O)[O-])c2c(-c3ccccc3)cc3ccccn23)cc1 (configuration not stated)	61	12*	43*	1.9*	3.3*
O=C(CCl)Nc1cc(S(=O)(=O)N2CCCCCC2)ccc1Cl	·	·	·	10	6
COC1=C(N)C(=O)c2nc(-c3nc(C(=O)O)c(C)c(-c4ccc(OC)c(OC)c4O)c3N)ccc2C1=O	·	·	·	2.0*	2.3*
Cc1ccc2nc3sc(-c4nnc(-c5ccccc5[N+](=O)[O-])o4)c(N)c3cc2c1	·	·	·	92	99
CCN(C1CCCCC1)S(=O)(=O)c1ccc(S(=O)(=O)N(CC(=O)Nc2ccccc2)C2CC2)cc1	92	58	87	104	94
O=C(/C=C/c1ccco1)NC(=S)Nc1ccc(O)c(-c2nc3ccccc3s2)c1	·	·	·	8	2.2*
CCCC(=O)Nc1cccc(-c2nc3ccccc3o2)c1	98	100	97	95	93
O=C(Nc1ccc(N2CCOCC2)cc1)Nc1ccc2nc(-c3ccco3)c(-c3ccco3)nc2c1	22*	9.5*	100	48	79
O=C(/C(=C/c1ccc(Cl)cc1)c1nc2ccccc2[nH]1)c1cccs1	·	·	·	1.9*	1.9*
COc1ccc(C2Nc3ccc4ccccc4c3-c3c2c(=O)oc2ccccc32)cc1 (configuration not stated)	·	·	·	1.5*	3.2*
Nc1ccc2c(c1)C(=O)C(=O)c1ccccc1-2	3.1*	0.2*	2.1*	1.1*	1.0*
CC1(C)N=C(SCC(=O)Nc2ccc(Cl)cc2)C(c2ccccc2)=N1	84	50	94	72	65
CCc1ccc2[nH]c(=O)c(CN(Cc3ccccc3)C(=O)Nc3ccccc3OC)cc2c1	82	39*	49*	44	45
O=C(NCC(c1cccs1)N1CCOCC1)c1ccc(Cl)s1 (configuration not stated)	82	18*	64	21	16
Cc1ccc(N(C(=O)CCl)C(C(=O)NC2CCCCC2)c2cccnc2)cc1C (configuration not stated)	·	·	·	4	7
CN1CCN(Cc2nc3c(c(=O)[nH]c(=O)n3C)n2CCc2ccccc2)CC1	89	86	100	107	86
COc1ccc(CCC(=O)N2CCN(S(=O)(=O)c3ccc4ccccc4c3)CC2)cc1	96	54	96	82	84
SMILES	HUVEC inhibit	H69AR inhibit	Lung fibro prol	PTEN del growth	HCT116 bCat-KO
CC1CCN(S(=O)(=O)c2ccc(NC(=O)Cn3nnc(-c4ccccc4)n3)cc2)CC1	30	19*	29*	83	94
CCCn1c(CCC(=O)Nc2ccccc2Cc2ccccc2)nc2cc(S(=O)(=O)N3CCOCC3)ccc21	107	39*	90	70	63
C=C(C)CNC(=S)NNC(=O)c1ccc(Br)cc1	·	·	·	90	85
CCN(CC)C(=O)c1cc(C(C)(C)C)c(O)c(C(C)(C)C)c1	·	·	·	95	77
O=C(CSc1nc(C2CC2)nc2ccccc12)NCc1ccc2c(c1)OCO2	·	·	·	101	102
Nc1ccc(N2CCCCCC2)cc1	98	2.1*	96	13	7
O=C(Nc1ccc(Cl)cc1)N1CCCN(Cc2ccc(F)cc2)C1	66	39*	29*	0.7*	0.6*
O=C(CSc1nc2ccccc2s1)N1CCCCC1	104	76	114	110	88
CC1C/C(=N\Nc2ccc(S(N)(=O)=O)cc2[N+](=O)[O-])CC(C)(C)C1 (configuration not stated)	·	·	·	61	61
Cc1ccc(S(=O)(=O)c2c(C)nn(C(C)(C)C)c2OC(=O)c2ccc(Br)o2)cc1	13*	37*	102	87	96
COc1ccccc1-n1cc(-c2ccc(Cl)cc2)[nH]c1=O	·	·	·	104	90
Cc1nc(Nc2nc(CSc3ccc(Cl)cc3)cc(=O)[nH]2)nc2ccccc12	·	·	·	59	72
COc1ccc(-c2c(-c3ccc(O)cc3O)n[nH]c2C)cc1OC	67	21*	80	32	41
Fc1cccc(Cl)c1CSc1nnnn1-c1ccc2c(c1)OCO2	89	15*	92	72	63
O=C(NC(=Nc1nc2ccccc2o1)NC(=O)c1ccccc1)c1ccccc1	·	·	·	102	91
CS(=O)(=O)N(Cc1ccccc1)c1ccc(C(=O)N2CCc3ccccc3C2)cc1	99	82	98	62	65
COc1ccccc1-c1cc(-c2ccccc2)nc(SC(C(N)=O)c2ccccc2)c1C#N (configuration not stated)	·	·	·	3.5*	54
O=C1c2ccccc2-c2onc3ccc(NCc4ccco4)c1c23	54	34*	87	50	54
CCN(CC)c1ccc2cc(C(=O)Nc3cccnc3N3CCOCC3)c(=O)oc2c1	60	21*	64	·	·
COc1ccc(-c2cc(C(=O)N3CCN(c4ncccn4)CC3)c3ccccc3n2)c(OC)c1	·	·	·	59	71
O=C1C(c2ccnc3ccccc23)=C(O)c2ccccc21	62	34*	73	7	10
CC(C)OC(=O)c1nn2c(C(F)(F)F)cc(-c3ccco3)nc2c1Cl	91	83	93	94	91
O=C(Nc1ccc2oc(-c3ccc(Cl)c(Cl)c3)nc2c1)c1ncn[nH]1	·	·	·	0.9*	1.0*
CCOC(=O)Cn1c(C)c(Br)c(=O)c2cccc(C)c21	96	89	101	100	94
CC1(C)OC(=O)N(CCc2ccccc2)C1(C)O (configuration not stated)	96	106	·	90	98
CON(C)c1nc(OCCNC(=O)OCc2ccc(Cl)cc2Cl)nc(N(C)C)n1	·	·	·	96	93
COc1ccc(OCCn2cc(/C(N)=N/O)c3ccccc32)cc1	85	58	84	79	66
NC1C2CN(c3nc4c(cc3F)c(=O)c(C(=O)O)cn4-c3ccc(F)cc3F)CC12 (configuration not stated)	·	·	·	17	29

From PubChem
